ChEMBL document CHEMBL3352597, “Heck products of parthenolide and melampomagnolide-B as anticancer modulators that modify cell cycle progression” (Eur J Med Chem, 2014)
≈ marks a conversion by molar mass, not a printed value. Calls of active or inactive are those of the source. The calls are words filed in the database; no cut-off is given here.

Key:
[1] = test system: Oocyte; test: Induction of immature stage VI Xenopus oocyte maturation assessed as stimulation of progesterone-mediated maturation measured as germinal vesicle (nuclear) breakdown at 100 uM after overnight incubation; format: functional, cell-based
How it was run: (§1)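 Oocytes (20 per well) pre-treated overnight with compound (100 μM final, DMSO) or DMSO vehicle, then stimulated with 2 μg/ml progesterone. GVBD (animal-pole white spot) scored at the time 50% of DMSO controls reach GVBD. Rate relative to control: 1.0 means no difference, above 1.0 acceleration, below 1.0 delay, 0.0 no maturation. Differences over 20% followed up.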

[2] = Anticancer activity against human PC3 cells assessed as growth inhibition at 10^-5 M; format: functional; settings: PC-3, read-out: GI
How it was run: (§2)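 NCI-60 human tumour cell line panel screened at a single concentration of 10^-5 M; value is percent growth inhibition relative to untreated growth.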

[3] = test system: CCRF-CEM; test: Anticancer activity against human CCRF-CEM cells assessed as growth inhibition at 10^-5 M; format: functional; settings: read-out: GI; how it was run: as §2
[4] = test system: Oocyte; test: Induction of immature stage VI Xenopus oocyte maturation assessed as spontaneous maturation measured as germinal vesicle (nuclear) breakdown at 100 uM after overnight incubation; format: functional, cell-based
How it was run: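 Isolated Xenopus oocytes (20 per well) incubated overnight with compound in DMSO at 100 μM final, no progesterone. The next morning, GVBD is scored as a white spot at the animal pole. Rate is expressed relative to DMSO controls, where 2.0 means spontaneous maturation.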

[5] = test system: Xenopus; test: Induction of progesterone-independent of MAPK activation in immature stage VI Xenopus oocyte by Western blot analysis
How it was run: (§3)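 Oocytes treated with DMSO or compound without progesterone, harvested when 50% of treated oocytes completed GVBD, sorted by GVBD status. Lysates run on 10% gel and blotted with phospho-MAPK Thr202/Tyr204 and phospho-Cdc2 Tyr15 antibodies (1:1000), with tubulin as loading control. MPF activation read as Cdc2 dephosphorylation.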

[6] = Anticancer activity against human RPMI8226 cells assessed as growth inhibition at 10^-5 M; format: functional; settings: RPMI-8226, read-out: GI; how it was run: as §2
[7] = test system: Xenopus; test: Induction of progesterone-independent of MPF activation in immature stage VI Xenopus oocyte by Western blot analysis; how it was run: as §3
[8] = test system: K562; test: Anticancer activity against human K562 cells assessed as growth inhibition at 10^-5 M; format: functional; settings: read-out: GI; how it was run: as §2
[9] = Anticancer activity against human MOLT4 cells assessed as growth inhibition at 10^-5 M; format: functional; settings: MOLT-4, read-out: GI; how it was run: as §2
[10] = test system: Oocyte; test: Induction of immature stage VI Xenopus oocyte maturation assessed as stimulation of progesterone-mediated maturation measured as germinal vesicle (nuclear) breakdown after overnight incubation; format: functional, cell-based; settings: Xenopus laevis
[11] = test system: HL-60(TB); test: Anticancer activity against human HL-60(TB) cells assessed as growth inhibition at 10^-5 M; format: functional; settings: read-out: GI
How it was run: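 NCI 60 panel initial screen at a single concentration of 10^-5 M. Value is reported as percent growth inhibition of the cell line.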

[12] = test system: MCF7; test: Anticancer activity against human MCF7 cells assessed as growth inhibition at 10^-5 M; format: functional; settings: read-out: GI; how it was run: as §2
[13] = test system: Oocyte; test: Inhibition of immature stage VI Xenopus oocyte maturation assessed as inhibition of progesterone-mediated maturation measured as germinal vesicle (nuclear) breakdown at 100 uM after overnight incubation; format: functional, cell-based; how it was run: as §1
[14] = Solubility in serum (unknown origin); format: ADME

C[C@@]12CC/C=C(/CO)CC[C@@H]3/C(=C\c4ccc(N)cc4)C(=O)O[C@@H]3[C@@H]1O2
Activity [1]: Active

C[C@@]12CC/C=C(/CO)CC[C@@H]3/C(=C\c4cccs4)C(=O)O[C@@H]3[C@@H]1O2
Activity [1]: Active

C/C1=C\CC[C@@]2(C)O[C@@H]2[C@H]2OC(=O)/C(=C/c3ccccc3Br)[C@@H]2CC1
inhibition of growth at 10 µM [2]: 42.3%
inhibition of growth at 10 µM [3]: 22.3%
Activity [4]: Active
Activity [5]: Active
inhibition of growth at 10 µM [6]: 21.3%
Activity [7]: Active
inhibition of growth at 10 µM [8]: 28.1%
inhibition of growth at 10 µM [9]: 31.2%
EC50 [10]: 6 µM
inhibition of growth at 10 µM [11]: 34.1%
inhibition of growth at 10 µM [12]: 24.3%

C[C@@]12CC/C=C(/CO)CC[C@@H]3/C(=C\c4ccsc4)C(=O)O[C@@H]3[C@@H]1O2
inhibition [13]: Active

C=C1C(=O)O[C@@H]2C3O[C@]3(C)CC/C=C(\C)CC[C@@H]12 (stereo not given in full)
solubility [14]: 169 µM (≈ 42 µg/mL)
